The record followed here is ChEMBL document CHEMBL4024775, “Quinazolinone-Based Anticancer Agents: Synthesis, Antiproliferative SAR, Antitubulin Activity, and Tubulin Co-crystal Structure” (J Med Chem, 2018).

The source made the active and inactive calls. The calls are words filed in the database; no cut-off is given here.

For assay [1], the target named is T1, Steryl-sulfatase (Homo sapiens) (UniProt P08842).
T1 sequence (whole entry): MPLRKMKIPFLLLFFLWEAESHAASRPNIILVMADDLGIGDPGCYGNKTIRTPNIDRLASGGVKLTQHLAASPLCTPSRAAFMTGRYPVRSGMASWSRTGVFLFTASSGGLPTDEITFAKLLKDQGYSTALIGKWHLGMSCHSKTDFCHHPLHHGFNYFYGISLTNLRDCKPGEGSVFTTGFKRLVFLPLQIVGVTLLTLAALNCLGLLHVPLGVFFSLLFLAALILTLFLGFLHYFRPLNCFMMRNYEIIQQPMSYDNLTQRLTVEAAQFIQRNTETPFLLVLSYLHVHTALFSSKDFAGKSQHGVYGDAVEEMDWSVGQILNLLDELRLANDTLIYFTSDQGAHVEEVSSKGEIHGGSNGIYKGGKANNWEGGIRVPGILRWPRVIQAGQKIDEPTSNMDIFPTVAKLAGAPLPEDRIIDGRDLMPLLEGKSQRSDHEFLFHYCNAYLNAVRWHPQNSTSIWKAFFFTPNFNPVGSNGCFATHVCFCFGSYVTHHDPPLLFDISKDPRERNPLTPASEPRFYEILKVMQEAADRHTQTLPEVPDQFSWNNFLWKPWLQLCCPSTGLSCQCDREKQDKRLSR
Kind of assay: Inhibition of STS in human JEG3 cells at 100 uM using [6,7-3H]E1S as substrate after 3 hrs by liquid scintillation spectrometry. Format: cell-based. The essentials: (§1)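 JEG-3 cells were lysed in RIPA buffer and protein measured by BCA. Lysate (50 µg protein) was incubated 3 h in PBS with [6,7-3H]E1S at 20 µM final (unlabeled E1S added), with or without inhibitor. [4-14C]E1 tracked procedural losses. E1 was separated by toluene partition and counted by scintillation. Activity taken as pmol E1/h/mg protein and expressed as percent inhibited.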

Another assay has as its system DU-145. Kind of assay: Antiproliferative activity against human DU145 cells after 96 hrs by WST-1 cell proliferation assay. Format: functional. Conditions: DU-145, 96 h. The essentials:
(§2)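 Cells kept in RPMI-1640 with 10% FBS, penicillin and streptomycin at 37 °C, 5% CO2. Seeded at 5000 cells/well and exposed to 10-9–10-4 M compound or vehicle for 96 h. Live cells were read by WST-1. Viability was taken as percent of mean control and used to derive GI50. Triplicate experiments, mean values.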
On the technique in general: Formazan colour is commonly taken as a measure of viable cells.

Assay [2] relates to MDA-MB-231. Nature of the assay: Antiproliferative activity against human MDA-MB-231 cells after 96 hrs by WST-1 cell proliferation assay. In kind it is functional. Particulars: MDA-MB-231, 96 h. The essentials: as §2
Assay [3] can be described thus: Inhibition of bovine brain tubulin polymerization preincubated for 15 mins followed by GTP addition measured after 20 mins by spectrophotometric analysis. Set-up: species or system Bos taurus. The essentials: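 Bovine brain tubulin 1.0 mg/mL (10 µM) was preincubated without GTP with varied compound concentrations for 15 min at 30 °C, then chilled and given GTP (0.4 mM final). After a 0 °C baseline, turbidity rise was followed for 20 min after a jump to 30 °C. IC50 is the concentration that halves the turbidity increase.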

The species named for another assay is Bos taurus. Kind of assay: Inhibition of [3H]colchicine binding to bovine brain tubulin at 5 uM after 10 mins by DEAE-cellulose filter method relative to control. The procedure, abridged: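 Bovine brain tubulin 0.1 mg/mL (1.0 µM) with 5.0 µM [3H]colchicine and inhibitor at 5.0 µM, incubated 10 min at 37 °C. CA-4 served as comparator.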
In assay [4] the target is T1, Steryl-sulfatase (Homo sapiens). Kind of assay: Inhibition of STS in human JEG3 cells at 10 uM using [6,7-3H]E1S as substrate after 3 hrs by liquid scintillation spectrometry. In kind it is cell-based. The essentials: as §1
Assay [5] relates to RPMI-8226. Kind of assay: Antitumor activity against human RPMI8226 cell lines xenografted in NCr-nude mouse assessed as tumor growth inhibition at 40 mg/kg, po for 28 days measured on day 53. In kind it is functional. Conditions: RPMI-8226, po, read-out: TGI. The essentials: (§3)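 Female NCr-nude mice, 4-6 weeks old. 6 x 10^6 tumor cells mixed with an equal volume of Matrigel were implanted subcutaneously in the left flank. At about 100 mm3, mice were randomized into 3 groups of 6. Oral vehicle or compound given for 28 days. Tumor weight estimated as (w2 x l)/2 and read at day 53, 18 days after dosing ended.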
Background: Xenograft models place foreign cells or tissue in a host animal.

Assay [6] has as its system RPMI-8226. Kind of assay: Antitumor activity against human RPMI8226 cell lines xenografted in NCr-nude mouse assessed as tumor growth inhibition at 20 mg/kg, po for 28 days measured on day 53. In kind it is functional. Particulars: RPMI-8226, po, read-out: TGI. The essentials: as §3
For assay [7], the system named is MDA-MB-231. Kind of assay: Antiproliferative activity against human MDA-MB-231 cells after 48 hrs by MTT assay. Format: functional. Particulars: MDA-MB-231, 48 h.

As to `COc1ccc(CN2Cc3cc(OC)c(OS(N)(=O)=O)cc3NC2=O)cc1`, the inhibition (commonly the change of the read-out against control, counted positive when it falls) in assay [1] was “inactive”. Moreover, the GI50 in the assay with DU-145 and in the assay on MDA-MB-231 [2] was greater than 100 µM each time.
With `COc1ccc(CN2Cc3cc(OC)c(O)cc3NC2=O)cc1`, the GI50 in the assay on DU-145 and in the assay with MDA-MB-231 [2] was greater than 100 µM each time.
Regarding `COc1cc(CN2CCc3cc(O)ccc3C2)cc(OC)c1OC`, the inhibition result in assay [1] was “Active”.
Still for that read-out and setting: as for `COc1cc(CN2CCc3cc(OS(N)(=O)=O)ccc3C2)cc(OC)c1OC`, the entry is “Active”; as for `COc1cc2c(cc1OS(N)(=O)=O)CCN(Cc1cc(Br)c(OC)c(OC)c1)C2`, 45%.
Turning to `COc1cc2c(cc1O)NC(=O)N(Cc1cc(OC)c(OC)c(OC)c1)C2`, the GI50 (commonly the concentration giving 50% growth inhibition) with DU-145 turned out to be 8.4 µM; in the assay with MDA-MB-231 [2], 9.3 µM.
The corresponding values for `COc1cc2c(cc1O)NC(=O)N(Cc1ccccc1F)C2` are greater than 100 µM and greater than 100 µM.
For `COc1cc2c(cc1OS(N)(=O)=O)NC(=O)N(Cc1ccccc1)C2`, the inhibition entry in [1] is “inactive”. Also, the GI50 in the assay with DU-145 and with MDA-MB-231 [2] was greater than 100 µM throughout.
As to `COc1cc2c(cc1O)CCN(Cc1cc(Br)c(OC)c(OC)c1)C2`, the inhibition result in [1] was “Active”.
For `COc1cc2c(cc1O)NC(=O)N(Cc1ccccc1Cl)C2`, the GI50 was 5.6 µM with DU-145 and 5 µM with MDA-MB-231 [2].
With `COc1cc2c(cc1OS(N)(=O)=O)NC(=O)N(Cc1cc(OC)c(OC)c(OC)c1)C2`, in assay [1], the inhibition result was “inactive”. It took 5.6 µM to reach half-maximal inhibition in [3] (IC50). Also, the GI50 in the assay on DU-145 and in the assay with MDA-MB-231 [2] was 0.1 µM throughout.
With `CCc1cc2c(cc1OS(N)(=O)=O)CCN(Cc1cc(Br)c(OC)c(OC)c1)C2`, the inhibition result in [1] was “Active”.
`COc1cc2c(cc1OS(N)(=O)=O)NC(=O)N(Cc1ccccc1C)C2` gave an inhibition in [1] of 20 to 25%. In addition, the GI50 with DU-145 is 60 µM; with MDA-MB-231 [2], 7.4 µM.
In the case of `COc1cccc(CN2Cc3cc(OC)c(OS(N)(=O)=O)cc3NC2=O)c1`, the GI50 was determined as 33 µM in the assay on DU-145 and 34 µM with MDA-MB-231 [2].
For `COc1cc2c(cc1O)NC(=O)N(Cc1cccc(Cl)c1)C2`, in that order: 81 µM and greater than 100 µM.
In the case of `COc1ccc(OC)c(CN2Cc3cc(OC)c(OS(N)(=O)=O)cc3NC2=O)c1`, the inhibition result in assay [1] is “inactive”. For the same molecule, the IC50 (as a rule, the concentration at which inhibition is half-maximal) in assay [3] worked out at 2.5 µM. Besides, the inhibition in the assay filed under Bos taurus worked out at 61%. Also, the GI50 in the assay with DU-145 and in the assay with MDA-MB-231 [2] was 0.05 µM each time.
Consider `COc1cc2c(cc1OS(N)(=O)=O)NC(=O)N(Cc1cccc(OC)c1OC)C2`, for which the inhibition result in [1] was “inactive”. In assay [3], this molecule showed an IC50 of 8.6 µM. Besides, the GI50 in the assay on DU-145 worked out at 0.8 µM; in the assay on MDA-MB-231 [2] it was 0.4 µM.
As for `COc1cccc(CN2Cc3cc(OC)c(O)cc3NC2=O)c1`, the GI50 in the assay with DU-145 and with MDA-MB-231 [2] was greater than 100 µM each time.
For the molecule `COc1cc2c(cc1O)NC(=O)N(Cc1ccccc1OC)C2`, the GI50 in the assay on DU-145 is 2.2 µM; in the assay with MDA-MB-231 [2], 5.7 µM.
Take `CCc1cc2c(cc1OS(N)(=O)=O)CCN(Cc1cc(OC)c(OC)c(OC)c1)C2`: the inhibition result in [1] was “Active”.
Turning to `COc1ccccc1CN1Cc2cc(OC)c(OS(N)(=O)=O)cc2NC1=O`, in assay [4], the inhibition result was “Active”. In addition, the inhibition in vivo at 40 mg/kg with RPMI-8226 [5] came out at 31%. The inhibition is 70 to 80% in assay [1] and 55% in the assay listed under Bos taurus. This molecule returned an IC50 in [3] of 2.5 µM. Further, the results for the GI50 in the assay with DU-145 and with MDA-MB-231 [2] were 0.3 µM and 0.2 µM, respectively. In the assay with RPMI-8226 [6], the inhibition in vivo at 20 mg/kg came to 27%.
Take `COc1cc2c(cc1O)NC(=O)N(Cc1cccc(OC)c1OC)C2`: the GI50 in the assay on DU-145 came to 8.5 µM; in the assay on MDA-MB-231 [2] it was 8.3 µM.
Take `COc1ccc(/C=C\c2cc(OC)c(OC)c(OC)c2)cc1O` [COMBRETASTATIN A4]: growth with MDA-MB-231 [7] was halved (GI50) at 0.045 µM.
Consider `COc1cc2c(cc1OS(N)(=O)=O)NC(=O)N(Cc1ccccc1Cl)C2`, for which the inhibition entry in assay [4] is “Active”. Besides, the values for the inhibition (in assay [1]; in the assay listed under Bos taurus) were 70 to 80% and 43%, respectively. Also, the IC50 in [3] came out at 5 µM. The GI50 with DU-145 was 0.5 µM; in the assay with MDA-MB-231 [2] it was 0.2 µM.
Consider `COc1cc2c(cc1OS(N)(=O)=O)NC(=O)N(Cc1cccc(Cl)c1)C2`, for which the inhibition result in assay [4] was “Active”. This molecule yielded an inhibition in assay [1] of 70 to 80%. Also, the 50% growth inhibitory concentration (GI50) came to 3.2 µM in the assay on DU-145 and 2.2 µM in the assay with MDA-MB-231 [2].
Regarding `COc1cc2c(cc1OS(N)(=O)=O)NC(=O)N(Cc1ccccc1F)C2`, in assay [1], the inhibition was 20 to 25%. For the same molecule, the GI50 in the assay with DU-145 was 4.8 µM; in the assay on MDA-MB-231 [2], 4.5 µM.
The corresponding values for `COc1ccc(OC)c(CN2Cc3cc(OC)c(O)cc3NC2=O)c1` are “inactive”, 1.5 µM and 2.3 µM.
`COc1cc2c(cc1O)NC(=O)N(Cc1ccccc1)C2`: the GI50 in the assay on DU-145 and in the assay on MDA-MB-231 [2] was greater than 100 µM throughout.
Turning to `COc1cc2c(cc1O)NC(=O)N(Cc1ccccc1C)C2`, the GI50 in the assay on DU-145 and in the assay on MDA-MB-231 [2] was greater than 100 µM each time.
